In series [1] the test system is L. amazonensis promastigotes. Nature of the series: Activity against promastigotes. It is filed as cell-based. To be noted: Leishmania amazonensis, 24 h, read-out: IC50 L. amazonensis (P). In a few lines:
(§1)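 Promastigotes of L. major MHOM/SA/85/JISH118 or L. amazonensis MHOM/BR/LTB0016 were kept at 25 °C for at most 10 passages in Schneider's with 10% FBSi, 2% human urine and 5 mM HEPES. Late-exponential cells were seeded at 3×10^6 cells/mL. They were treated 24 h with test compound (DMSO stock diluted in Schneider's), in triplicate. Controls were 0.5% DMSO and amphotericin B. Resazurin read-out; IC50 fitted.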

The test system of series [2] is L. infantum promastigotes. Nature of the series: Activity against promastigotes. It is filed as cell-based. Conditions: Leishmania infantum, 24 h, read-out: IC50 L. infantum (P). The essentials: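 L. infantum MHOM/MA/67/ITMAP263 promastigotes were grown at 25 °C for at most 10 passages in RPMI with 10% FBSi and 5 mM HEPES, pH 7.4. Late-exponential cells were seeded at 3×10^6 cells/mL and exposed for 24 h to test compound (DMSO stock diluted in RPMI), in triplicate. Controls were 0.5% DMSO and amphotericin B. Resazurin fluorescence gave viability and IC50 was fitted.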

Series [3] is described as follows: Cytotoxicity in mammalian cells. Conditions: BALB/c, mouse, bone marrow-derived macrophages (BMDM). It is filed as cell-based, BALB/c mice. The essentials:
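Bone-marrow cells from BALB/c mice were differentiated for 7 days at 37 °C, 5% CO2. The medium was DMEM with 10% FBSi, 1% NEAA and 10% L929-conditioned medium. The resulting macrophages were exposed to test compound at up to 40 μM for 24 h. Viability was measured by resazurin assay. CC50 was calculated from percent viability relative to untreated control.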

Another series concerns L. major promastigotes. Nature of the series: Activity against promastigotes. The series is classed as cell-based. To be noted: Leishmania major, 24 h, read-out: IC50 L. major (P). The essentials:
as §1

In series [4] the test system is L. infantum axenic amastigotes. Nature of the series: Activity against axenic amastigotes. It is filed as cell-based. To be noted: Leishmania infantum, 24 h, read-out: IC50 L. infantum (AA). In a few lines:
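L. infantum axenic amastigotes came from parasites recently recovered from infected mouse spleen. They were kept at 37 °C, 5% CO2 in MAA with 20% iFBS, 2 mM Glutamax and 0.023 mM hemin. Cells were seeded at 1.5×10^5 per well in MAA20. Test compound was dissolved in DMSO and diluted in medium for 24 h, in triplicate. Controls were 0.5% DMSO and amphotericin B. Viability was read by resazurin fluorescence and IC50 fitted.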

Series [5] relates to L. infantum intracellular amastigotes. Nature of the series: IC50 against Leishmania intracellular amastigotes in infected macrophages. It is filed as cell-based, Leishmania infantum. To be noted: CC50 BMDM versus IC50 intracellular amastigotes. In a few lines:
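Ratio of BMDM CC50 (resazurin, 24 h) to intracellular IC50. For IC50, BALB/c BMDM were infected 3 h with stationary-phase L. infantum promastigotes (10:1), then washed. After 24 h, test compound in DMEM was added for 24 h, with 0.5% DMSO and amphotericin B controls. Cells were fixed, DAPI/CellMask stained and imaged automatically. IC50 was derived from percent infected macrophages.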

Here are results for eleven compounds from article PMC7096758 (Heliyon, 2020).

By IC50 is commonly meant the point on the concentration scale where inhibition reaches its midpoint. The term CC50 denotes the concentration that lowers cell viability or growth by half. Read a low CC50 as greater toxicity to the cells. For `C/C=C(\C)C(=O)NCc1ccc2c(c1)C(=O)CC(C)(C)N2` [Compound 14c, (E)-N-((2,2-dimethyl-4-oxo-1,2,3,4-tetrahydroquinolin-6-yl)methyl)-2-methylbut-2-enamide], the IC50 (in series [1]; in series [2]; in the series on L. major promastigotes) was above 20 µM throughout. The half-maximal cytotoxic concentration (CC50) at 24 h in series [3] was above 40 µM.
Take `Cc1ccc(Cc2ccc3c(c2)C(=O)CC(C)(C)O3)cc1` [Compound 21, 2,2-dimethyl-6-(4-methylbenzyl)chroman-4-one]: the 50% inhibitory concentration (IC50) (in series [1]; in series [2]; with L. major promastigotes) was above 20 µM throughout.
On to `CC1(C)CC(=O)c2cc(CNC(=O)C/C=C/c3ccccc3)ccc2N1` [Compound 14e, (E)-N-((2,2-dimethyl-4-oxo-1,2,3,4-tetrahydroquinolin-6-yl)methyl)-4-phenylbut-3-enamide], for which the half-inhibitory concentration (IC50) in series [1] was 10 to 20 µM; in the series with L. major promastigotes, above 20 µM. For the same compound, in series [3], the cytotoxic concentration (CC50) at 24 h is above 40 µM.
Take `C/C=C/C(=O)NCc1ccc2c(c1)C(=O)CC(C)(C)N2` [Compound 14b, (E)-N-((2,2-dimethyl-4-oxo-1,2,3,4-tetrahydroquinolin-6-yl)methyl)but-2-enamide]: the IC50 (in series [1]; in series [2]; with L. major promastigotes) was above 20 µM in each case. In addition, in series [3], the CC50 at 24 h is above 40 µM.
For the compound `C/C=C(\CO)C(=O)OCc1ccc2c(c1)C(=O)CC(C)(C)O2` [Compound 12a, (2,2-dimethyl-4-oxochroman-6-yl)methyl (E)-2-(hydroxymethyl)but-2-enoate], the IC50 (in series [1]; in series [2]; in the series with L. major promastigotes) was above 20 µM each time.
Consider `C/C=C(\CO)C(=O)NCc1ccc2c(c1)C(=O)CC(C)(C)O2` [Compound 13a, (E)-N-((2,2-dimethyl-4-oxochroman-6-yl)methyl)-2-(hydroxymethyl)but-2-enamide], for which the IC50 (in series [1]; in series [2]; in the series with L. major promastigotes) was above 20 µM in each case.
As for `CC1(C)CC(=O)c2cc(CNC(=O)/C=C/c3cccs3)ccc2N1` [Compound 14f, (E)-N-((2,2-dimethyl-4-oxo-1,2,3,4-tetrahydroquinolin-6-yl)methyl)-3-(thiophen-2-yl)acrylamide], the IC50 (in series [1]; in series [2]; with L. major promastigotes) was above 20 µM throughout. This compound also gave a CC50 at 24 h in series [3] above 40 µM.
Consider `CC(C)=CC(=O)NCc1ccc2c(c1)C(=O)CC(C)(C)N2` [Compound 14d, N-((2,2-dimethyl-4-oxo-1,2,3,4-tetrahydroquinolin-6-yl)methyl)-3-methylbut-2-enamide], for which the IC50 (in series [1]; in series [2]; with L. major promastigotes) was above 20 µM in each case. The compound further came in with a CC50 at 24 h in series [3] above 40 µM.
`CCCCCCCCNCc1ccc2c(c1)C(=O)CC(C)(C)O2` [Compound 13c, 2,2-dimethyl-6-((octylamino)methyl)chroman-4-one]: the IC50 in series [4] came to 25.3 ± 2.1 µM. The compound further showed a selectivity index in series [5] of 1.6. In series [3], this compound yielded a half-maximal cytotoxic concentration (CC50) at 24 h of 40.2 ± 5.7 µM.
For `C/C=C(\CO)C(=O)NCc1ccc2c(c1)C(=O)CC(C)(C)N2` [Compound 14g, (E)-N-((2,2-dimethyl-4-oxo-1,2,3,4-tetrahydroquinolin-6-yl)methyl)-2-(hydroxymethyl)but-2-enamide], the IC50 (in series [1]; in series [2]; in the series with L. major promastigotes) was above 20 µM each time.
Regarding `C[C@@H]1[C@H](O)[C@@H](C)/C=C/C=C/C=C/C=C/C=C/C=C/C=C/[C@H](O[C@@H]2O[C@H](C)[C@@H](O)[C@H](N)[C@@H]2O)C[C@@H]2O[C@](O)(C[C@@H](O)C[C@@H](O)[C@H](O)CC[C@@H](O)C[C@@H](O)CC(=O)O[C@H]1C)C[C@H](O)[C@H]2C(=O)O` [Amphotericin B, reference compound], the IC50 in series [1] is 0.2 ± 0.06 µM; in series [4] it was 0.4 ± 0.3 µM; in series [2] it was 0.18 ± 0.09 µM; in the series on L. major promastigotes, 0.17 ± 0.08 µM. The CC50 at 24 h in series [3] worked out at 4.37 ± 0.97 µM.
